From ChEMBL document CHEMBL1123469, “Synthesis and activity of 6-aryl-3-(hydroxypolymethyleneamino)pyridazines in animal models of epilepsy” (1986)

Experiments:
Type in all cases: functional
Mus musculus [1] = assay: Evaluated for the sedative property by the rotarod test at 100 mg/kg.
Procedure, shortened: (§1)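 Motor coordination was tested on the rotorod in groups of 10 female Swiss CD1 mice (18-23 g). Drug or vehicle was given orally, test compounds in dilute HCl (pH 3), 60 min before testing.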

Mus musculus [2] = assay: Evaluated for Bicuculline-induced lethality (anticonvulsant activity) when administered 100 mg/kg orally in mice.; settings: route oral
Procedure, shortened: (§2)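 Female Swiss albino CD1 mice (18-23 g), oral dosing (20 mL/kg); test compounds dissolved in dilute HCl (pH 3), reference drugs suspended in 5% gum tragacanth. Bicuculline challenge, scoring protection from seizures and from lethality. […] Weakly active agents reported as percent protected at the stated dose.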

Mus musculus [3] = assay: Evaluated for Bicuculline-induced seizures (anticonvulsant activity) when administered at 100 mg/kg orally in mice.; settings: route oral
Procedure, shortened: (§3)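 Female Swiss CD1 mice (18-23 g) were dosed orally at 20 mL/kg, test compounds in dilute HCl (pH 3) and references in gum tragacanth. Protection against bicuculline- or pentylenetetrazole-induced clonic/tonic seizures and lethality was scored.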

Mus musculus [4] = assay: Anticonvulsant activity when administered 100 mg/kg orally in mice Maximal electroshock (MES); settings: route oral
Procedure, shortened: (§4)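 Female Swiss CD1 mice (18-23 g), groups of 10, were dosed orally at 20 mL/kg. Test compounds were given in dilute HCl (pH 3) and references in 5% gum tragacanth, 60 min before a 60-V alternating current for 0.3 s through corneal electrodes. Protection meant abolition of the hindlimb tonic extensor component.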

Mus musculus [5] = assay: Evaluated for Bicuculline-induced lethality (anticonvulsant activity) when administered orally in mice.; settings: po; procedure, shortened: as §2
Mus musculus [6] = organism: Mus musculus; assay: Sedative property by the rotarod test; procedure, shortened: as §1
Mus musculus [7] = assay: Evaluated for anticonvulsant activity when administered orally in mice by Maximal electroshock (MES).; settings: po; procedure, shortened: as §4
Mus musculus [8] = assay: Evaluated for Bicuculline-induced seizures (anticonvulsant activity) when administered orally in mice.; settings: po; procedure, shortened: as §3

Row | Structure (SMILES) | Protected (Mus musculus [1]) | Protected (Mus musculus [2]) | Protected (Mus musculus [3]) | Protected (Mus musculus [4]) | ED50 (Mus musculus [5]) | ED50 (Mus musculus [6]) | ED50 (Mus musculus [7]) | ED50 (Mus musculus [8])
1 | Clc1ccccc1-c1ccc(N2CCC3(CC2)OCCO3)nn1 | 0% | 30% | 40% |  |  |  |  | 
2 | N#Cc1cccc(-c2ccc(N3CCC(O)CC3)nn2)c1 | 0% |  | 10% | 33% |  |  |  | 
3 | O=[N+]([O-])c1ccccc1-c1ccc(N2CCC(O)CC2)nn1 | 0% |  |  |  | 57 mg/kg |  |  | 
4 | CNC(=O)OC1CCN(c2ccc(-c3ccccc3Cl)nn2)CC1 |  |  |  |  | 9 mg/kg | 37 mg/kg |  | 
5 | OC1CCN(c2ccc(-c3ccc(Cl)c(Cl)c3)nn2)CC1 | 100% | 20% | 0% | 25% |  |  |  | 
6 | O=[N+]([O-])c1cccc(-c2ccc(N3CCC(O)CC3)nn2)c1 | 30% | 20% | 0% |  |  |  | 79 mg/kg | 
7 | Cc1ccccc1-c1ccc(N2CCC(O)CC2)nn1 |  |  |  |  | 60 mg/kg |  | 30 mg/kg | 40 mg/kg
8 | COc1ccc(-c2ccc(N3CCC(O)CC3)nn2)cc1 | 0% |  | 20% | 50% |  |  |  | 
9 | OC1CCN(c2ccc(-c3ccccc3)nn2)CC1 | 0% |  |  |  | 41 mg/kg |  |  | 
10 | CCCC(=O)OC1CCN(c2ccc(-c3ccccc3Cl)nn2)CC1 | 0% |  |  |  | 30 mg/kg |  |  | 
11 | Cc1cccc(-c2ccc(N3CCC(O)CC3)nn2)c1 | 0% |  | 30% |  | 50 mg/kg |  | 36 mg/kg | 
12 | CCCCNC(=O)OC1CCN(c2ccc(-c3ccc(Cl)cc3)nn2)CC1 | 0% |  | 0% | 0% |  |  |  | 
13 | C/N=C(\S)OC1CCN(c2ccc(-c3ccccc3Cl)nn2)CC1 |  |  |  |  | 20 mg/kg |  | 35 mg/kg | 20 mg/kg
14 | CCCCNC(=O)OC1CCN(c2ccc(-c3ccccc3Cl)nn2)CC1 | 0% |  | 0% | 20% |  |  |  | 
15 | OC1CCN(c2ccc(-c3cccs3)nn2)CC1 | 0% |  | 0% | 0% |  |  |  | 
16 | OC1CCN(c2ccc(-c3ccccc3F)nn2)CC1 | 0% |  |  |  | 34 mg/kg |  |  | 
17 | CCC(=O)OC1CCN(c2ccc(-c3ccc(Cl)cc3Cl)nn2)CC1 |  |  |  |  | 13 mg/kg | 71 mg/kg | 50 mg/kg | 16 mg/kg
18 | OC1CCN(c2ccc(-c3ccc(Cl)cc3)nn2)CC1 | 40% | 70% | 0% |  |  |  | 29 mg/kg | 
19 | CNC(=O)OC1CCN(c2ccc(-c3ccc(Cl)cc3)nn2)CC1 | 0% |  | 20% | 20% |  |  |  | 
20 | CC(=O)OC1CCN(c2ccc(-c3ccc(Cl)cc3Cl)nn2)CC1 |  |  |  |  | 8.3 mg/kg | 70 mg/kg | 14 mg/kg | 9.8 mg/kg
21 | O=C(Nc1cccc(Cl)c1)OC1CCN(c2ccc(-c3ccccc3Cl)nn2)CC1 | 0% |  | 0% | 35% |  |  |  | 
22 | O=C(OC1CCN(c2ccc(-c3ccccc3Cl)nn2)CC1)C1CC1 | 0% |  |  | 60% | 71 mg/kg |  |  | 
23 | CNC(=O)OC1CCN(c2ccc(-c3ccc(F)cc3)nn2)CC1 | 20% | 30% | 40% |  |  |  | 40 mg/kg | 
24 | O=COC1CCN(c2ccc(-c3ccc(Cl)cc3Cl)nn2)CC1 |  |  | 50% |  |  | 69 mg/kg | 24 mg/kg | 
25 | O=C1CCN(c2ccc(-c3ccccc3Cl)nn2)CC1 | 40% |  |  |  | 25 mg/kg |  |  | 
26 | OC1CCN(c2ccc(-c3ccc(Cl)s3)nn2)CC1 | 0% |  | 50% | 30% |  |  |  | 
